Active and inactive are the calls of the source. The calls are words filed in the database; no cut-off is given here.

Chain of Cytochrome P450 2C9 (P11712 whole entry): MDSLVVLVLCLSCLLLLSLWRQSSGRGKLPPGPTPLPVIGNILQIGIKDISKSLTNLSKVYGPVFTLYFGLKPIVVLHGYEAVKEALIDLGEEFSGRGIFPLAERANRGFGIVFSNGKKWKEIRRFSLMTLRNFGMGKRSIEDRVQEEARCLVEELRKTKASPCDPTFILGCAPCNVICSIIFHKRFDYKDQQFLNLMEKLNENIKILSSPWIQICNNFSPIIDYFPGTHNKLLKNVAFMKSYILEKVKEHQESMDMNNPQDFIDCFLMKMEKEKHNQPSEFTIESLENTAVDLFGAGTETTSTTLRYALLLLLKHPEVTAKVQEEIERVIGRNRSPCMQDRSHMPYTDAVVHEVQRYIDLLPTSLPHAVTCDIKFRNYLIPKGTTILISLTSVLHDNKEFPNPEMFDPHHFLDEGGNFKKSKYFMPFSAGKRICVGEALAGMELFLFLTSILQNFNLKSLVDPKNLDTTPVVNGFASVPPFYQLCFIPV

System in one series: not listed separately
As to the kind of experiment: Inhibition of UGT in human liver microsomes using 4-methylumbelliferone as substrate after 10 mins by fluorescence analysis. The format is ADME, Microsome.
Conditions: not given
In a few lines: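 Pooled human liver microsomes (0.4 mg/mL) were incubated with 4-MU (100 μM), compound at 10 or 100 μM, 0.05% BSA, and 0.1 M Tris–HCl pH 7.5 with 5 mM MgCl2. The reaction was started with UDPGA (4 mM), and 4-MU depletion was followed by fluorescence over 10 min. Vehicle was 0.2% MeOH and diclofenac (400 μM) was the positive control. Data are means ± SD of triplicate incubations.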
For orientation: Microsomes from liver hold many membrane-bound enzymes, among them those of drug oxidation.
Turning to `COc1cc(O)c2c(c1)O[C@H](c1ccc3c(c1)O[C@@H](c1ccc(O)c(OC)c1)[C@H](CO)O3)[C@@H](O)C2=O`, the “inhibition (INH)” value was “Active”.

As for `COc1cc(O)c2c(c1)O[C@H](C1=C[C@H]3C(=O)[C@]4(O)OC[C@H]([C@H]3c3ccc(O)c(OC)c3)[C@H]14)[C@@H](O)C2=O`, the “inhibition (INH)” value is recorded as “Active”.

Turning to `COc1cc(O)c2c(c1)O[C@H](c1ccc3c(c1)O[C@H](c1ccc(O)c(OC)c1)[C@@H](CO)O3)[C@@H](O)C2=O`, the “inhibition (INH)” value is given as “Active”.

On to `COc1cc([C@H]2Oc3cc([C@H]4Oc5cc(O)cc(O)c5C(=O)[C@@H]4O)ccc3O[C@@H]2CO)ccc1O` [SILYBIN A], for which the “inhibition (INH)” value is “Active”.

With `O=C(O)Cc1ccccc1Nc1c(Cl)cccc1Cl` [DICLOFENAC], the “inhibition (INH)” value was found to be 56%.

Turning to `COc1cc([C@@H]2[C@H]3CO[C@@]4(O)C(=O)[C@@H]2C=C([C@H]2Oc5cc(O)cc(O)c5C(=O)[C@@H]2O)[C@@H]34)ccc1O` [SILIDIANIN], the “inhibition (INH)” value was “Active”.

Consider `COc1cc([C@@H]2Oc3cc([C@H]4Oc5cc(O)cc(O)c5C(=O)[C@@H]4O)ccc3O[C@H]2CO)ccc1O` [SILYBIN B], for which the “inhibition (INH)” value was “Active”.

Another series has as its target Cytochrome P450 2C9 (Homo sapiens, UniProt P11712). The series is described as follows: Inhibition of CYP2C9 in human liver microsomes using (S)-warfarin as substrate after 30 mins. The format is ADME, Microsome. The note with it: 0.5 h.
In the case of `COc1cc([C@H]2Oc3ccc([C@H]4Oc5cc(O)cc(O)c5C(=O)[C@@H]4O)cc3O[C@@H]2CO)ccc1O` [ISOSILYBIN A], the “inhibition (INH)” value is recorded as “Not Active”.

The next series relates to Hepatitis C virus. The series is described as follows: Antiviral activity against HCV JFH-1 infected in human Huh7.5.1 cells assessed as viral core protein expression at 1.6 to 16.1 uM after 72 hrs by Western blot analysis. The series is classed as functional, organism-based. The note with it: Hepacivirus hominis, Huh-7. (In western blotting, separated proteins are transferred to a membrane and probed.)
For the molecule `COc1cc(O)c2c(c1)O[C@H](c1ccc3c(c1)O[C@@H](CO)[C@H](c1ccc(O)c(OC)c1)O3)[C@@H](O)C2=O`, the outcome was Active.

Consider `COc1cc([C@@H]2Oc3ccc([C@H]4Oc5cc(O)cc(O)c5C(=O)[C@@H]4O)cc3O[C@H]2CO)ccc1O` [ISOSILYBIN B], for which the result was Active.

The subject of the next series is Hepatitis C virus. The series is described as follows: Antiviral activity against HCV JFH-1 infected in human Huh7.5.1 cells assessed as viral core protein expression at 6.2 to 62.1 uM after 72 hrs by Western blot analysis. The format is functional, organism-based. The note with it: Hepacivirus hominis, Huh-7.
Consider `COc1cc([C@H]2Oc3cc([C@H]4Oc5cc(O)cc(O)c5C(=O)[C@@H]4O)ccc3O[C@@H]2CO)ccc1O` [SILYBIN A], for which the outcome was Active.

As to `COc1cc([C@H]2Oc3ccc([C@H]4Oc5cc(O)cc(O)c5C(=O)[C@@H]4O)cc3O[C@@H]2CO)ccc1O` [ISOSILYBIN A], the result was Active.

`COc1cc([C@@H]2Oc3cc([C@H]4Oc5cc(O)cc(O)c5C(=O)[C@@H]4O)ccc3O[C@H]2CO)ccc1O` [SILYBIN B]: the outcome was Active.

In a further series the test system is Hepatitis C virus. The series is described as follows: Antiviral activity against HCV JFH-1 infected in human Huh7.5.1 cells assessed as viral core protein expression at 0.8 to 8 uM after 72 hrs by Western blot analysis. The format is functional, organism-based. The note with it: Hepacivirus hominis, Huh-7.
For the molecule `COc1cc(O)c2c(c1)O[C@H](c1ccc3c(c1)O[C@H](CO)[C@@H](c1ccc(O)c(OC)c1)O3)[C@@H](O)C2=O`, the result was Active.

As for `COc1cc(O)c2c(c1)O[C@H](c1ccc3c(c1)O[C@@H](c1ccc(O)c(OC)c1)[C@H](CO)O3)[C@@H](O)C2=O`, the outcome was Active.

Take `COc1cc(O)c2c(c1)O[C@H](C1=C[C@H]3C(=O)[C@]4(O)OC[C@H]([C@H]3c3ccc(O)c(OC)c3)[C@H]14)[C@@H](O)C2=O`: the outcome was Active.

As to `COc1cc(O)c2c(c1)O[C@H](c1ccc3c(c1)O[C@H](c1ccc(O)c(OC)c1)[C@@H](CO)O3)[C@@H](O)C2=O`, the outcome was Active.

The test system of a further series is Hepatitis C virus. The series is described as follows: Antiviral activity against HCV JFH-1 infected in human Huh7.5.1 cells assessed as viral core protein expression at 12.4 to 124.2 uM after 72 hrs by Western blot analysis. The format is functional, organism-based. The note with it: Hepacivirus hominis, Huh-7.
As for `COc1cc([C@@H]2Oc3c(O)ccc([C@H]4Oc5cc(O)cc(O)c5C(=O)[C@@H]4O)c3[C@H]2CO)ccc1O` [ISOSILYCHRISTIN], the result was inactive.

On to `COc1cc(O)c2c(c1)O[C@H](c1ccc(O)c3c1[C@@H](CO)[C@H](c1ccc(O)c(OC)c1)O3)[C@@H](O)C2=O`, for which the outcome was Active.

Take `COc1cc(C2Oc3c(O)cc([C@H]4Oc5cc(O)cc(O)c5C(=O)[C@@H]4O)cc3C2CO)ccc1O` (some centres not stated) [SILICRISTIN]: the outcome was inactive.

For the molecule `COc1cc([C@@H]2[C@H]3CO[C@@]4(O)C(=O)[C@@H]2C=C([C@H]2Oc5cc(O)cc(O)c5C(=O)[C@@H]2O)[C@@H]34)ccc1O` [SILIDIANIN], the result was inactive.

The subject of a further series is Hepatitis C virus. As to the kind of experiment: Antiviral activity against HCV JFH-1 infected in human Huh7.5.1 cells assessed as viral core protein expression at 6 to 60.3 uM after 72 hrs by Western blot analysis. The format is functional, organism-based. Conditions: Hepacivirus hominis, Huh-7.
Consider `COc1cc(O)c2c(c1)O[C@H](c1cc(O)c3c(c1)[C@@H](CO)[C@H](c1ccc(O)c(OC)c1)O3)[C@@H](O)C2=O`, for which the result was Active.

System in the next series: not listed separately
As to the kind of experiment: Cytotoxicity against human Huh7.5.1 cells after 72 hrs. The series is classed as functional, cell-based. The note with it: Huh-7, 72 h. The method, boiled down:
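Huh7.5.1 hepatoma cells were seeded at 10,000 per well and incubated overnight. They were then exposed to nine concentrations from 0 to 62.5 μM. Viability was read after 72 h with an ATPlite assay. Each point was run in three replicates, and IC50 was derived by linear regression.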
The molecule `COc1cc(O)c2c(c1)O[C@H](c1ccc3c(c1)O[C@@H](CO)[C@H](c1ccc(O)c(OC)c1)O3)[C@@H](O)C2=O` yielded an IC50 of 18 µM.

Regarding `COc1cc(O)c2c(c1)O[C@H](c1ccc3c(c1)O[C@H](CO)[C@@H](c1ccc(O)c(OC)c1)O3)[C@@H](O)C2=O`, 13.2 µM corresponded to half-maximal inhibition (IC50).

For the molecule `Oc1ccc(/C=C/c2cc(O)cc(O)c2)cc1` [RESVERATROL], it took 10.6 µM to reach half-maximal inhibition (IC50).

As for `COc1cc([C@@H]2Oc3c(O)ccc([C@H]4Oc5cc(O)cc(O)c5C(=O)[C@@H]4O)c3[C@H]2CO)ccc1O` [ISOSILYCHRISTIN], the IC50 was > 130 µM.

On to `COc1cc(O)c2c(c1)O[C@H](c1ccc3c(c1)O[C@@H](c1ccc(O)c(OC)c1)[C@H](CO)O3)[C@@H](O)C2=O`, for which the IC50 was 12.7 µM.

`COc1cc(O)c2c(c1)O[C@H](C1=C[C@H]3C(=O)[C@]4(O)OC[C@H]([C@H]3c3ccc(O)c(OC)c3)[C@H]14)[C@@H](O)C2=O` had an IC50 of 9.4 µM.

Take `COc1cc(O)c2c(c1)O[C@H](c1ccc(O)c3c1[C@@H](CO)[C@H](c1ccc(O)c(OC)c1)O3)[C@@H](O)C2=O`: the IC50 is 27.6 µM. Against the preceding molecule, the IC50 is about 2.9-fold higher.

Regarding `COc1cc(C2Oc3c(O)cc([C@H]4Oc5cc(O)cc(O)c5C(=O)[C@@H]4O)cc3C2CO)ccc1O` (some centres not stated) [SILICRISTIN], the 50% inhibitory concentration (IC50) is > 130 µM.

As to `COc1cc(O)c2c(c1)O[C@H](c1ccc3c(c1)O[C@H](c1ccc(O)c(OC)c1)[C@@H](CO)O3)[C@@H](O)C2=O`, the IC50 was 9.5 µM. That is a single-digit micromolar value.

For the molecule `COc1cc(O)c2c(c1)O[C@H](c1cc(O)c3c(c1)[C@@H](CO)[C@H](c1ccc(O)c(OC)c1)O3)[C@@H](O)C2=O`, inhibition was half-maximal at 66.4 µM (IC50).

As for `COc1cc([C@H]2Oc3cc([C@H]4Oc5cc(O)cc(O)c5C(=O)[C@@H]4O)ccc3O[C@@H]2CO)ccc1O` [SILYBIN A], the IC50 came out at 80 µM.

For the molecule `COc1cc([C@@H]2[C@H]3CO[C@@]4(O)C(=O)[C@@H]2C=C([C@H]2Oc5cc(O)cc(O)c5C(=O)[C@@H]2O)[C@@H]34)ccc1O` [SILIDIANIN], the IC50 was > 130 µM.

With `COc1cc([C@H]2Oc3ccc([C@H]4Oc5cc(O)cc(O)c5C(=O)[C@@H]4O)cc3O[C@@H]2CO)ccc1O` [ISOSILYBIN A], the IC50 turned out to be 80 µM. This lies in the double-digit micromolar range.

The molecule `COc1cc([C@@H]2Oc3ccc([C@H]4Oc5cc(O)cc(O)c5C(=O)[C@@H]4O)cc3O[C@H]2CO)ccc1O` [ISOSILYBIN B] returned an IC50 of 27 µM.

For the molecule `COc1cc([C@@H]2Oc3cc([C@H]4Oc5cc(O)cc(O)c5C(=O)[C@@H]4O)ccc3O[C@H]2CO)ccc1O` [SILYBIN B], the IC50 came out at 68.7 µM. Compared with the last molecule, the IC50 is about 2.5-fold higher.

As a reminder, the IC50 is the concentration that inhibits the measured activity by half. A low value points to greater potency in that assay.

The record behind these values is ChEMBL document CHEMBL2396584, “Semisynthesis, cytotoxicity, antiviral activity, and drug interaction liability of 7-O-methylated analogues of flavonolignans from milk thistle” (Bioorg Med Chem, 2013).
